Results: ChEMBL document CHEMBL1146349, “Endomorphin-1 analogs with enhanced metabolic stability and systemic analgesic activity: design, synthesis, and pharmacological characterization” (Bioorg Med Chem, 2007)
Activity calls are given as the source filed them.

Columns and labels:
[1] = target: Delta-type opioid receptor (Rattus norvegicus, UniProt P33533); assay: Binding affinity to delta opioid receptor in rat brain synaptosome membrane by radioligand binding assay; format: cell membranes
Summary of the method: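 Displacement of [3H]Tyr-c[D-Pen-Gly-Phe-D-Pen]-OH 1 nM, 3 h incubation, rat brain synaptosomal membranes (300–500 µg/mL protein), 50 mM Tris–HCl pH 7.4; 10 µM naloxone defines nonspecific binding; duplicate assays, at least three repeats.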

[2] = Distribution coefficient, log D in octanol and […] at pH 7.4; format: physicochemical
Summary of the method: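 Shake-flask: 50 µg peptide in pre-equilibrated 0.05 M Hepes/0.1 M NaCl pH 7.4 with octanol, vortexed 2 min, centrifuged; both phases quantified by RP-HPLC; D = octanol/buffer ratio; triplicate.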

Mus musculus = assay: Antinociceptive activity in mouse at 30 mg/kg, sc by tail flick test; format: functional, organism-based; parameters: dose 30 mg/kg
Summary of the method: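 Mice given 30 mg/kg sc (100 µL); 50 °C warm-water tail-flick, baseline responders under 5 s kept, 10 s cut-off; latencies at 5–60 min post-dose; %MPE = 100·(TL−CL)/(10−CL); saline control; six to eight mice per group, mean with SEM.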

Mu-type opioid receptor [3] = target: Mu-type opioid receptor (Cavia porcellus, UniProt P97266); assay: Agonist activity at mu opioid receptor in guinea pig ileum assessed as inhibition of electrically-induced twitches; format: functional, tissue-based
Summary of the method: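 GPI: twitches evoked at 0.1 Hz, 50 V, 0.5-ms pulse width; isometric recording; dose–response curves with IC50 derived graphically; arithmetic mean of five to eight measurements.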

[4] = Half life in mouse serum; format: ADME, cell-free
Summary of the method: (§1)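 Peptides at 500 µM final in 15% mouse brain homogenate (washed) or 100% mouse serum, 2.3 mg/mL protein, 50 mM Tris pH 7.4, 37 °C; sampled 0–300 min in triplicate; stopped with acetonitrile, acidified, centrifuged, remaining peptide by RP-HPLC.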

[5] = Protein binding to BSA; format: ADME, Bos taurus; details: cattle, isolated protein
Summary of the method: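 Peptides in mammalian Ringer's solution with 10 g/L BSA and 3.9% dextran, pH 7.4, 37 °C; ultrafiltration (30 kDa cut-off, 2000g, 10 min); total and free peptide by RP-HPLC; % bound = (T−F)/T×100; triplicate.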

Mu-type opioid receptor [6] = target: Mu-type opioid receptor (Rattus norvegicus, UniProt P33535); assay: Binding affinity to mu opioid receptor in rat brain synaptosome membrane by radioligand binding assay; format: cell membranes
Summary of the method: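 Competition vs [3H]Tyr-D-Ala-Gly-MePhe-Gly-ol (DAMGO-type mu ligand) 0.5 nM, 1 h, on rat brain synaptosomal membranes (300–500 µg/mL protein) in 50 mM Tris–HCl pH 7.4; nonspecific binding with 10 µM naloxone; duplicates, repeated at least three times.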

[7] = Half life in mouse brain; format: ADME, tissue-based; summary of the method: as §1
[8] = target: Delta-type opioid receptor (Mus musculus, UniProt P32300); assay: Agonist activity at delta opioid receptor in mouse vas deferens assessed as inhibition of electrically-induced twitches; format: functional, tissue-based
Summary of the method: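 MVD: paired rectangular pulses (1-ms width, 100-ms apart, 9 V/cm, supramaximal) every 10 s; isometric twitch recording; dose–response curves, IC50 read graphically; mean of five to eight measurements.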

Delta-type opioid receptor (Rattus norvegicus, UniProt P33533), sequence (P33533 whole entry): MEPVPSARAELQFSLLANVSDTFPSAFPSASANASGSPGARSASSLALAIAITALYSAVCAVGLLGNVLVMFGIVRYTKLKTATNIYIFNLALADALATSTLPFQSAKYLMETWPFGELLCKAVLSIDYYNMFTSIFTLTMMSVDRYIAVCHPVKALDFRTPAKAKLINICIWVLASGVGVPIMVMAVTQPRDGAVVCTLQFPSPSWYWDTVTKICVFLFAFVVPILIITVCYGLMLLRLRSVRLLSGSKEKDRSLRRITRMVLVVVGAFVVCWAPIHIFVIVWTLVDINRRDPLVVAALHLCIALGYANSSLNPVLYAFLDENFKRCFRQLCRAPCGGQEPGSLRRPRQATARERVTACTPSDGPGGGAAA
Delta-type opioid receptor (Mus musculus, UniProt P32300), sequence (P32300 whole entry): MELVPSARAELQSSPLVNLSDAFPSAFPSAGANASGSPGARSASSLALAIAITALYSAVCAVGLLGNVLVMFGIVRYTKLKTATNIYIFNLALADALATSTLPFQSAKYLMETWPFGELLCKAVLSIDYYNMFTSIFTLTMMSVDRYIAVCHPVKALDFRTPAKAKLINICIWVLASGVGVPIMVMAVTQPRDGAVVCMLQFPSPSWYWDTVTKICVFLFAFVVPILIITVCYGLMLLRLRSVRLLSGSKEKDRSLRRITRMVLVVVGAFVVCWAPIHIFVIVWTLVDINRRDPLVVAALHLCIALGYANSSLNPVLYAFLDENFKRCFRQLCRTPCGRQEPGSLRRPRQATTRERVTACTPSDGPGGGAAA
Mu-type opioid receptor (Cavia porcellus, UniProt P97266), sequence (P97266 whole entry): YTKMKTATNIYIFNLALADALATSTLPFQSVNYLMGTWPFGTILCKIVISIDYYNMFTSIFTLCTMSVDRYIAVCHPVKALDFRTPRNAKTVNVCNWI
Mu-type opioid receptor (Rattus norvegicus, UniProt P33535), sequence (P33535 whole entry): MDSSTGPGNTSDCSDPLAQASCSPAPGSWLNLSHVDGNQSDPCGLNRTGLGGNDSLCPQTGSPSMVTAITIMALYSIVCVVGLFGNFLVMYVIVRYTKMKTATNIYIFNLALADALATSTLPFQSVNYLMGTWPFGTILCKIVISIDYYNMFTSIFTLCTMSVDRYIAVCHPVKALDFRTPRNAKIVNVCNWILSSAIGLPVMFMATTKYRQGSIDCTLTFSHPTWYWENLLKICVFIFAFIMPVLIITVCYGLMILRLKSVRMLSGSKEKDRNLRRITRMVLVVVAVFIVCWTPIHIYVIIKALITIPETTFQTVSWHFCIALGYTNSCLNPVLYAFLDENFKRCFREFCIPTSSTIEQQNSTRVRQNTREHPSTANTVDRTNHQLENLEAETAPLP

| Structure (SMILES) | Ki [1] [µM] | logD [2] | Activity (Mus musculus) | IC50 (Mu-type opioid receptor [3]) [µM] | half-life [4] [h] | Activity [5] [%] | Ki (Mu-type opioid receptor [6]) [µM] | half-life [7] [h] | IC50 [8] [µM] |
| --- | --- | --- | --- | --- | --- | --- | --- | --- | --- |
| COc1ccc(C[C@H](NC(=N)N)C(=O)N2CCC[C@@H]2C(=O)NCC(=O)N[C@@H](Cc2c[nH]c3ccccc23)C(=O)N[C@@H](Cc2ccc(Cl)cc2)C(N)=O)cc1 | 1.48 | 1.64 | Active | > 1 | 3.6 | 62.52 | 0.919 | 6.82 | > 10 |
| COc1ccc(C[C@H](N=C(N)N)C(=O)N2CCC[C@H]2C(=O)N[C@@H](Cc2c[nH]c3ccccc23)C(=O)N[C@@H](Cc2ccc(Cl)cc2)C(N)=O)cc1 | 1.37 | 1.33 |  | 0.845 | 0.803 | 65.57 | 0.538 | 3.17 | 1.29 |
| COc1ccc(C[C@H](N=C(N)N)C(=O)N2CCC[C@H]2C(=O)N[C@@H](Cc2c[nH]c3ccccc23)C(=O)N[C@@H](Cc2ccccc2)C(N)=O)cc1 | 4.79 | 0.21 |  | 0.988 | 0.522 | 40.58 | 0.792 | 4.3 | 1.34 |
| COc1ccc(C[C@H](N=C(N)N)C(=O)N2CCC[C@@H]2C(=O)NCC(=O)N[C@@H](Cc2c[nH]c3ccccc23)C(=O)N[C@@H](Cc2ccccc2)C(N)=O)cc1 | > 10 | 0.78 |  | > 1 | 2.75 | 45.15 | 1.06 | 7.45 | > 10 |
